Source: PubChem BioAssay
The entries come from a sample that favours hits as a whole.
PGC1a Ac signal: compounds raising PGC1a acetylation signal, primary screen, PGC1a modulator project, cell-based, U2OS, AlphaScreen, signal-increasing mode | actives 0.21% (n = 350,000) | AID 651723, 2012 | activation, % at 15.6 µM | overnight;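 active = every replicate reaching activation of at least 50%, whatever the mean replicate activation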;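 also: hits raise the AlphaScreen acetylation signal above neutral controls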
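System: Flag-PGC1a/GCN5 U2OS cells | Quantity: 7000 cells/well | Times: Overnight compound treatment, 37 °C | Measured by: AlphaScreen proximity luminescence, anti-acetyl-lysine antibody | Dosing: One concentration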
* = called active by the depositor.

Screening COc1ccccc1-c1ccc2c(c1)O[C@@H](CN(C)Cc1ccc3c(c1)OCO3)[C@@H](C)CN([C@H](C)CO)S2(=O)=O returned PGC1a Ac signal 64*.
`COc1cccc(C(=O)N/N=C/C(Br)=C/c2ccccc2)c1` gave PGC1a Ac signal 101*.
Screening CCOC(=O)N1CCC(N(CCN(C)C)C(=S)Nc2cccc(OC)c2)CC1 returned PGC1a Ac signal -45.
Screening O=C(CCNC(=O)C1CCN(S(=O)(=O)c2ccc(F)cc2)CC1)NCc1ccccc1Cl returned PGC1a Ac signal 64*.
For CCOC(=O)C1CCN(C(=O)CSc2ccc(Br)cc2)CC1 the results were PGC1a Ac signal -40.
Screening CCOc1ccc(S(N)(=O)=O)cc1-c1nc2c(C(C)(C)C)nn(C)c2c(=O)[nH]1 returned PGC1a Ac signal -50.
Screening COc1ccc(C#Cc2ccc([C@@H]3[C@H](CO)N4CCCCN(C(=O)Nc5ccccc5)C[C@@H]34)cc2)cc1 returned PGC1a Ac signal 78*.
For O=C(N/N=C/c1ccc([N+](=O)[O-])o1)c1cc2ccccc2o1 the results were PGC1a Ac signal 329*.
For Cc1ccc2nsnc2c1S(=O)(=O)N(Cc1ccco1)Cc1cc2cccc(C)c2[nH]c1=O the results were PGC1a Ac signal -47.
Screening Cc1ccc(CC2(C)C(=O)Nc3c(Cl)ccc(Cl)c32)cc1 (stereo not drawn) returned PGC1a Ac signal 159*.
Screening CO[C@H]1CN(C)C(=O)c2cc(NC(=O)NC(C)C)ccc2OC[C@H](C)N(Cc2ccc(-c3ccccn3)cc2)C[C@@H]1C returned PGC1a Ac signal -62.
Screening CCOc1ccccc1CNC(=O)c1cc2oc3ccccc3c2n1C returned PGC1a Ac signal 88*.
`CCOc1ccc(N(CC(=O)Nc2ccccc2OC)S(=O)(=O)c2ccccc2)cc1` gave PGC1a Ac signal -88.
`CCc1c(C)nc(N)nc1Cl` gave PGC1a Ac signal -47.
Screening CCOCCn1c(N2CCN(c3ccccc3)CC2)nc2c1c(=O)n(C)c(=O)n2C returned PGC1a Ac signal 54*.
`CCCN(C)C[C@H]1Oc2cc(C#C[C@@H](C)O)ccc2S(=O)(=O)N([C@@H](C)CO)C[C@H]1C` gave PGC1a Ac signal -54.
Screening CCOC(=O)Cn1cnc2scc(-c3ccccc3)c2c1=O returned PGC1a Ac signal -43.
C[C@H](CO)N1C[C@H](C)[C@@H](CN(C)C(=O)CCN2CCCCC2)Oc2ncc(C#Cc3ccccn3)cc2C1=O was read as PGC1a Ac signal -48.
`C[C@H](NS(=O)(=O)c1ccc2c(c1)OCCCO2)C(=O)N1CCN(Cc2ccccc2)CC1` gave PGC1a Ac signal -47.
For Nc1c(C(=O)Nc2ccccc2)sc2ncc([N+](=O)[O-])cc12 the results were PGC1a Ac signal 84*.
Cc1cc(O)c(N=Nc2ccc(C(=O)O)cc2)cc1C was read as PGC1a Ac signal -50.
`CCC(=O)N1C[C@H](C)[C@H](OC)CN(C)C(=O)c2cc(NC(=O)c3cnccn3)ccc2OC[C@@H]1C` gave PGC1a Ac signal -41.
c1ccc(N2CCN(c3ccccc3)C2c2ccncc2)cc1 was read as PGC1a Ac signal -91.
Screening CC(c1ccccc1)N1C(=O)NC(NC(=O)c2cccnc2)(C(F)(F)F)C1=O (stereo not drawn) returned PGC1a Ac signal 74*.
Screening O=C(CSc1nc2cc(Cl)ccc2s1)NCC1CCCO1 (stereo not drawn) returned PGC1a Ac signal -52.
For CCCCn1nc(NC(=O)c2cccs2)c2cc3ccccc3nc21 the results were PGC1a Ac signal -48.
`C=CCN=C1S/C(=C/c2ccc([N+](=O)[O-])cc2)C(=O)N1CC=C` gave PGC1a Ac signal -42.
For CCSc1nnc(NC(=O)CSC2=NCCS2)s1 the results were PGC1a Ac signal -94.
Screening Cc1cc(S(=O)(=O)Nc2ccc3ccccc3c2)c(C)s1 returned PGC1a Ac signal 58*.
C[C@@H]1CN([C@@H](C)CO)C(=O)CCCn2nncc2CO[C@@H]1CN(C)C(=O)NC1CCCCC1 was read as PGC1a Ac signal -51.
`CCCC(=O)C1=C(O)C(C(=O)OC)C(C)(C)CC1=Nc1ccc(OC)cc1` (stereo not drawn) gave PGC1a Ac signal -46.
Screening Cc1cccc(COc2ccc(/C=C3/C(=O)N(C)C(=S)N3C)cc2)c1 returned PGC1a Ac signal -71.
Screening CCOC(=O)C1=C[C@@H](C(C)(C)C)N(S(=O)(=O)c2ccc(C)cc2)[C@H]1c1cccc2ccccc12 returned PGC1a Ac signal 100*.
For O=Nc1c(O)c2ccccc2c2ccccc12 the results were PGC1a Ac signal -45.
CC1(C)OC(C)(C)/C(=C\c2ccc(OCC(N)=O)cc2)C1=O was read as PGC1a Ac signal -46.
`COc1cc(-c2nnn(CC#N)n2)ccc1OCc1ccccc1` gave PGC1a Ac signal 212*.
Screening Cc1ccc(CNC(=O)C2CC(c3ccc([N+](=O)[O-])cc3)=NO2)cc1 (stereo not drawn) returned PGC1a Ac signal 78*.
Screening CN(C)CCOc1ccc2c(c1)C(=O)C(=Cc1ncc([N+](=O)[O-])n1C)C2 returned PGC1a Ac signal -93.
`COC(=O)c1c(C)oc(C)c1S(=O)(=O)Nc1ccccc1` gave PGC1a Ac signal -50.
For C[N+]1(C)CCC(=C2c3ccccc3CC(=O)c3sccc32)CC1 the results were PGC1a Ac signal -94.
O=C(NCC[C@@H]1CC[C@H](NS(=O)(=O)c2ccccc2)[C@@H](CO)O1)c1ccccc1F was read as PGC1a Ac signal -53.
For C/C(=N/NC(=O)CNC(=O)c1ccccn1)c1ccc([N+](=O)[O-])cc1 the results were PGC1a Ac signal -44.
Screening C[C@@H]1CN([C@@H](C)CO)C(=O)CCCn2nncc2CO[C@H]1CN(C)CC1CCCCC1 returned PGC1a Ac signal -52.
`CCOC(=O)c1ccc(-c2c(-c3cc(OC)c(OC)c(OC)c3)noc2C)cc1F` gave PGC1a Ac signal 59*.
`Fc1ccc(CN(Cc2ccccc2)C(c2cccs2)c2nnnn2C2CCCCC2)cc1` (stereo not drawn) gave PGC1a Ac signal -42.
Screening COC1=CC(=O)c2c(ccc3ncnc(N)c23)C1=O returned PGC1a Ac signal -66.
For COC(=O)c1cc(C(=O)N2CCN(c3cccc(Cl)c3)CC2)cc([N+](=O)[O-])c1 the results were PGC1a Ac signal 78*.
Cc1noc(/C=C/N(C)C)c1S(=O)(=O)N(C)CC(=O)NC1CCCCC1 was read as PGC1a Ac signal -43.
CC(=O)c1c(-c2ccccc2)[nH]c2ccccc12 was read as PGC1a Ac signal 61*.
`O=C(Nc1ccc(C(F)(F)F)cc1)N1C[C@@H]2N[C@H](C1)C2c1ccc(-c2ccccc2)cc1` (stereo partly drawn) gave PGC1a Ac signal -43.
For CCc1ccc(NC(=O)C2CC=CCC2C(=O)O)cc1 (stereo not drawn) the results were PGC1a Ac signal 82*.
